{"source": "ChEMBL document CHEMBL5653617", "about": "“Inhibition of BRD4 attenuates tumor cell self-renewal and suppresses stem cell signaling in MYC driven medulloblastoma” (Oncotarget, 2014)", "key": {"[1]": {"target": "Bromodomain-containing protein 4 (Homo sapiens) (UniProt O60885)", "conditions": "Daoy, dose 300.0 nM"}, "[2]": {"target": "Bromodomain-containing protein 4 (Homo sapiens) (UniProt O60885)", "conditions": "D283 Med, time 24-48 hrs"}, "[3]": {"target": "Bromodomain-containing protein 4 (Homo sapiens) (UniProt O60885)", "conditions": "D283 Med, dose 300.0 nM"}, "Daoy [4]": {"system": "Daoy", "experiment": "Suppression of human Daoy cells self-renewal cultured in serum free condition assessed as reduction in formation of new neurosphere at 300 nM", "format": "functional, cell-based", "outline": "(§1)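 Cells grown as neurospheres in serum-free medium for 48 h, dissociated, and seeded in a limiting dilution from 1000 to 1 cell/well, with 300 nM drug or DMSO. After 7 days in serum-free culture, neurospheres per well counted and plotted against cells seeded.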"}, "Daoy [5]": {"system": "Daoy", "experiment": "Downregulation of BARD1 gene expression in human Daoy cells at 300 nM by GSEA method", "format": "functional, cell-based", "outline": "(§2)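 Daoy cells treated with DMSO or 300 nM drug. RNA extracted and hybridized to Affymetrix HG-ST2.0 arrays. Analysis in R/Bioconductor with gene set enrichment analysis. Regulated transcripts defined as p < 0.05, FDR < 0.05, fold change < 0.67 (down) or > 1.5 (up).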"}, "Medulloblastoma cell": {"system": "Medulloblastoma cell", "experiment": "Antitumor activity against patient-derived Medulloblastoma cells assessed as BrdU incorporation at 300 nM preincubated with compound for 7 days followed by BrdU addition and measured after 2 days by flow cytometry analysis (reference value: 33.3)", "format": "functional, Homo sapiens", "conditions": "time 9 day"}, "D425 Med [6]": {"system": "D425 Med", "experiment": "Antiproliferative activity in human D425 Med cells assessed as inhibition of cell growth at 300 nM by flow cytometry analysis", "format": "functional, cell-based", "outline": "(§3)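 ViaCount flow cytometric cell count. Cells seeded in medium, DMSO or drug added 24 h later, cultured a further 48 h. Cells then pelleted, washed, stained with Viacount reagent and counted on a Guava cytometer. Vehicle control DMSO.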"}, "D425 Med [7]": {"system": "D425 Med", "experiment": "Inhibition of colony formation in human D425 Med cells at 100 to 300 nM incubated for 8 to 11 days by NBT staining based methyl cellulose colony growth assay", "format": "functional, cell-based", "conditions": "dose 100-300 nM, time 8-11 day", "outline": "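500 cells/well suspended in DMEM with methyl cellulose (1.3% final) containing 150 or 300 nM drug or DMSO, plated in triplicate. Colonies formed over 8–11 days, then stained with NBT (1 mg/ml) for 24 h at 37 °C. Colonies of ≥50 cells counted.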"}, "[8]": {"target": "Bromodomain-containing protein 4 (Homo sapiens) (UniProt O60885)", "conditions": "D458 Med, dose 300.0 nM"}, "[9]": {"target": "Bromodomain-containing protein 4 (Homo sapiens) (UniProt O60885)", "conditions": "D283 Med, dose 300.0 nM", "remark": "listed apart in the source"}, "Daoy [10]": {"system": "Daoy", "experiment": "Antitumor activity against human Daoy cells xenografted in athymic nude mice assessed as inhibition of proliferation at 50 mg/kg, ip measured after 5 days by Ki67 staining based analysis", "format": "functional, organism-based", "conditions": "time 5.0 day", "outline": "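Daoy cells (1.0×10^7 in PBS) injected into the flank of athymic nude mice. Once tumors were palpable, drug given 50 mg/kg i.p. with DMSO as vehicle control. Animals were sacrificed after a 5-day treatment. Tumors were assessed by Ki67 IHC and by senescence-associated β-galactosidase staining.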"}, "D425 Med [11]": {"system": "D425 Med", "experiment": "Induction of cell cycle arrest in human D425 Med cells assessed as G2/M phase cells at 300 nM incubated for 48 hrs by flow cytometry analysis (reference value: 37 +/- 0.47%)", "format": "functional"}, "Daoy [12]": {"system": "Daoy", "experiment": "Antiproliferative activity in human Daoy cells assessed as inhibition of cell growth at 300 nM by flow cytometry analysis", "format": "functional, cell-based", "outline": "as §3"}, "Daoy [13]": {"system": "Daoy", "experiment": "Induction of senescence in human Daoy cells assessed as increase in beta-galactosidase level at 75 to 300 nM measured after 7 days by staining based analysis", "format": "functional, cell-based", "conditions": "dose 75-300 nM, time 7.0 day", "outline": "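Daoy cells treated with 75 or 300 nM drug or DMSO. Senescence-associated β-galactosidase staining performed after 7 days. Positive cells counted per high power field.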"}, "[14]": {"target": "Bromodomain-containing protein 4 (Homo sapiens) (UniProt O60885)", "conditions": "D283 Med, dose 300.0 nM", "remark": "listed apart in the source"}, "Daoy [15]": {"system": "Daoy", "experiment": "Induction of senescence in human Daoy cells assessed as increase in p27 mRNA expression at 300 nM by RT-qPCR analysis", "format": "functional, cell-based", "outline": "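Cells treated with 300 nM drug or DMSO. p16, p21 and p27 mRNA measured by TaqMan qPCR with ΔΔCt quantitation, in triplicate.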"}, "D283 Med [16]": {"system": "D283 Med", "experiment": "Suppression of human D283 Med cells self-renewal cultured in serum free condition assessed as reduction in formation of new neurosphere at 300 nM", "format": "functional, cell-based", "outline": "as §1"}, "Daoy [17]": {"system": "Daoy", "experiment": "Antitumor activity against human Daoy cells xenografted in athymic nude mice assessed as reduction in tumor growth at 50 mg/kg, ip administered 5 days a week for 4 weeks and measured after 20 days", "format": "functional, organism-based", "conditions": "time 48.0 day", "outline": "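Daoy cells (1.0×10^7 in PBS) injected into the flank of athymic nude mice. Dosing began once tumors were palpable, at a mean of 52 days post inoculation. 50 mg/kg i.p. or DMSO vehicle given 5 days/week for 4 weeks, n=10, with tumors followed a further 20 days. Volume by caliper as π/6 × L × W × H. Body weight recorded 3 times weekly.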"}, "Daoy [18]": {"system": "Daoy", "experiment": "Downregulation of IFRD1 gene expression in human Daoy cells at 300 nM by GSEA method", "format": "functional, cell-based", "outline": "as §2"}, "[19]": {"target": "Bromodomain-containing protein 4 (Homo sapiens) (UniProt O60885)", "conditions": "Daoy, dose 100-300 nM, time 48.0 hrs"}, "Daoy [20]": {"system": "Daoy", "experiment": "Downregulation of MYBL2 gene expression in human Daoy cells at 300 nM by GSEA method", "format": "functional, cell-based", "outline": "as §2"}, "D283 Med [21]": {"system": "D283 Med", "experiment": "Induction of cell cycle arrest in human D283 Med cells assessed as G2/M phase cells at 300 nM incubated for 48 hrs by flow cytometry analysis (reference value: 55.70 +/- 1.50 %)", "format": "functional"}, "Daoy [22]": {"system": "Daoy", "experiment": "Inhibition of E2F1 activity in human Daoy cells at 100 to 300 nM by luciferase based reporter assay", "format": "functional, cell-based", "conditions": "dose 100-300 nM", "outline": "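Cignal pathway reporter system using an E2F1-responsive luciferase reporter. Cells seeded in 24-well plates and transfected with Surefect. DMSO or drug added 8 h later, then incubated a further 24 h before luciferase readout.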"}, "D425 Med [23]": {"system": "D425 Med", "experiment": "Induction of cell cycle arrest in human D425 Med cells assessed as S phase cells at 300 nM incubated for 48 hrs by flow cytometry analysis (reference value: 28.96 +/- 0.89%)", "format": "functional"}, "[24]": {"target": "Bromodomain-containing protein 4 (Homo sapiens) (UniProt O60885)", "conditions": "D425 Med, dose 300.0 nM"}, "Daoy [25]": {"system": "Daoy", "experiment": "Induction of cell cycle arrest in human Daoy cells assessed as G2/M phase cells at 300 nM incubated for 48 hrs by flow cytometry analysis (reference value: 33.94 +/- 1.46%)", "format": "functional"}, "[26]": {"target": "Bromodomain-containing protein 4 (Homo sapiens) (UniProt O60885)", "conditions": "Daoy, dose 100.0 nM, time 24-72 hrs, TDE = time-dependent effect"}}, "note": "Active and inactive are the calls of the source.", "data": [{"molecule": "Cc1sc2c(c1C)C(c1ccc(Cl)cc1)=N[C@@H](CC(=O)OC(C)(C)C)c1nnc(C)n1-2", "values": [{"measurement": "inhibition", "setting": "[1]", "value": "Active"}, {"measurement": "inhibition", "setting": "[2]", "value": "Active"}, {"measurement": "inhibition", "setting": "[3]", "value": "Active"}, {"measurement": "Activity", "setting": "Daoy [4]", "value": "Active"}, {"measurement": "Activity", "setting": "Daoy [5]", "value": "Active"}, {"measurement": "Activity", "setting": "Medulloblastoma cell", "value": 13.5}, {"measurement": "Activity", "setting": "D425 Med [6]", "value": "Active"}, {"measurement": "inhibition", "setting": "D425 Med [7]", "value": "Active"}, {"measurement": "inhibition", "setting": "[8]", "value": "Active"}, {"measurement": "inhibition", "setting": "[9]", "value": "Active"}, {"measurement": "Activity", "setting": "Daoy [10]", "value": "Active"}, {"measurement": "Activity", "setting": "D425 Med [11]", "value": 31, "unit": "%"}, {"measurement": "Activity", "setting": "Daoy [12]", "value": "Active"}, {"measurement": "Activity", "setting": "Daoy [13]", "value": "Active"}, {"measurement": "inhibition", "setting": "[14]", "value": "Active"}, {"measurement": "Activity", "setting": "Daoy [15]", "value": "Active"}, {"measurement": "Activity", "setting": "D283 Med [16]", "value": "Active"}, {"measurement": "Activity", "setting": "Daoy [17]", "value": "Active"}, {"measurement": "Activity", "setting": "Daoy [18]", "value": "Active"}, {"measurement": "inhibition", "setting": "[19]", "value": "Dose-Dependent Effect"}, {"measurement": "Activity", "setting": "Daoy [20]", "value": "Active"}, {"measurement": "Activity", "setting": "D283 Med [21]", "value": 53.216, "unit": "%"}, {"measurement": "inhibition", "setting": "Daoy [22]", "value": "Active"}, {"measurement": "Activity", "setting": "D425 Med [23]", "value": 28.636, "unit": "%"}, {"measurement": "inhibition", "setting": "[24]", "value": "Active"}, {"measurement": "Activity", "setting": "Daoy [25]", "value": 16.813, "unit": "%"}, {"measurement": "inhibition", "setting": "[26]", "value": "Tde"}]}]}
